In ChEMBL document CHEMBL5104154, “Thiamine analogues as inhibitors of pyruvate dehydrogenase and discovery of a thiamine analogue with non-thiamine related antiplasmodial activity” (RSC Med Chem, 2022):
The source made the active and inactive calls. The rule behind the calls is not given here.

Assays:
Pyruvate decarboxylase = molecular target: T1, Pyruvate decarboxylase (Zymomonas mobilis subsp. mobilis, UniProt P06672); experiment: Inhibition of Zymomonas mobilis pyruvate decarboxylase incubated for 3 mins using pyruvate as substrate in presence of TPP by spectrophotometric analysis
T1 sequence (P06672 whole entry): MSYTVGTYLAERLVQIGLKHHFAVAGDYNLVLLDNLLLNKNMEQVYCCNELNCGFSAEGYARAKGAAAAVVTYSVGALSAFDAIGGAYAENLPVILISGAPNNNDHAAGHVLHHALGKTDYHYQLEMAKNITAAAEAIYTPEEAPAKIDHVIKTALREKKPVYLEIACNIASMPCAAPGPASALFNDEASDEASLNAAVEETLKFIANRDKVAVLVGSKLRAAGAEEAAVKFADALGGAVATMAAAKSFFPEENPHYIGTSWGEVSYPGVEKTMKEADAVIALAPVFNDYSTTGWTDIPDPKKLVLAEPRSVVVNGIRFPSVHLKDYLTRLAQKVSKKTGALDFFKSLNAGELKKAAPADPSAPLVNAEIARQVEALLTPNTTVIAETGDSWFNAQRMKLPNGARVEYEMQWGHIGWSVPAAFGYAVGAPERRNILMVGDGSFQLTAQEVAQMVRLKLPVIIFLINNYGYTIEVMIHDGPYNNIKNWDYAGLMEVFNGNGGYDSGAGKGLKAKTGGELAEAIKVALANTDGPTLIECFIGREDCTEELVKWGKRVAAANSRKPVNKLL

[1] = Cytotoxicity against human HFF cells assessed as inhibition of cell proliferation incubated for 96 hrs by SYBR-based fluorescence assay; format: toxicity
Summary of the method: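 Human foreskin fibroblasts exposed to compounds up to the highest concentration that solubility allowed.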

Plasmodium falciparum [2] = experiment: Antiplasmodial activity against chloroquine-sensitive Plasmodium falciparum 3D7 overexpressing GFP-tagged plasmodium falciparum TPK assessed as inhibition of parasite proliferation in presence of 2.97 uM thiamine by SYBR-based fluorescence assay; format: functional, organism-based
[3] = Selectivity index, ratio of IC50 for cytotoxicity against human HFF cells to IC50 for antiplasmodial activity against chloroquine-sensitive Plasmodium falciparum 3D7; format: toxicity, cell-based; conditions: read-out: Ratio IC50
Plasmodium falciparum [4] = experiment: Antiplasmodial activity against chloroquine-sensitive Plasmodium falciparum 3D7 assessed as inhibition of parasite proliferation in presence of 2.2 to 220 uM folic acid by SYBR-based fluorescence assay; format: functional, organism-based

Q: With `Cc1ncc(Cn2cc(CCOP(=O)(O)OP(=O)(O)O)nn2)c(N)n1` as the compound, how does the Ki (Pyruvate decarboxylase) read?
A: The Ki was 3e-05 µM.

Q: Which IC50 at 96 h [1] does the source give for `Cc1ncc(Cn2cc(CCOC(=O)c3ccccc3)nn2)c(N)n1` here?
A: Its IC50 at 96 h is greater than 200 µM.

Q: Which Activity (Plasmodium falciparum [2]) does the source give for `Cc1ncc(C[n+]2csc(CCO)c2C)c(O)n1` here?
A: The Activity was “Active”.

Q: Which Ki (Pyruvate decarboxylase) does the source give for `Cc1ncc(Cn2cc(CCO)nn2)c(N)n1` here?
A: Its Ki is 300 µM.

Q: With `Cc1ncc(Cn2cc(CCO)nn2)c(NCc2ccc(Br)cc2)n1` as the compound, how does the IC50 at 96 h [1] read?
A: Its IC50 at 96 h is 98 µM.

Q: Which selectivity ratio [3] does the source give for `Cc1ncc(Cn2cc(CCOC(=O)c3cccc(Cl)c3)nn2)c(N)n1` here?
A: Its selectivity ratio is greater than 3.2.

Q: What about the IC50 at 96 h [1] of the same compound?
A: The IC50 at 96 h was greater than 200 µM.

Q: With `COc1ncnc(NS(=O)(=O)c2ccc(N)cc2)c1OC` as the compound, how does the Activity (Plasmodium falciparum [4]) read?
A: The Activity was “Active”.
